Experimental data: publication PMC11544174 (Acta Pharmaceutica Sinica. B, 2024)

Columns and labels:
[1] = system: respiratory syncytial virus (RSV); assay: cytopathic effect; assay type: cell-based, strain A2; conditions: human respiratory syncytial virus, HEp-2, read-out: IC50 ± SD (50% inhibition concentration), anti-RSV activity
Method in brief: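 Host cells were HEp-2 in DMEM with 10% FBS. RSV A2 stock was propagated in HEp-2 and titred by plaque assay. Test compounds were held as 50 mmol/L DMSO stocks at −20 °C and diluted into medium to final concentrations. Ribavirin served as positive control.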

[2] = cytotoxicity; assay type: cell-based; conditions: human, HEp-2 cells
Method in brief: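 HEp-2 cells were grown in DMEM with 10% FBS. Test compounds were held as 50 mmol/L DMSO stocks at −20 °C and diluted into culture medium to final concentrations. Ribavirin served as positive control.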

IC50 [1]: 15 ± 1 µM
Compound: NC(=O)c1ncn([C@@H]2O[C@H](CO)[C@@H](O)[C@H]2O)n1 [Ribavirin]
CC50 [2]: > 50 µM
